Reference: ChEMBL document CHEMBL1131618, “Synthesis, activity, and structure--activity relationship studies of novel cationic lipids for DNA transfer” (1998)

Assays:
HeLa [1] = assay: Luciferase activity in human Hela cells; format: functional
How it was run: (§1)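 5×10^4 cells plated in DMEM at 37 °C, 5% CO2, and transfected after 24 h at 50/70% confluency in serum-free medium. CMV-luciferase plasmid mixed with cationic lipid in 75 mM NaCl final, four lipid:DNA ratios, added dropwise, triplicates. Serum added to 10% at 2 h, then 44 h more. Lysate supernatant read with 10 s luminometer counting. Value at optimal ratio.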

NIH3T3 [2] = assay: Luciferase activity in mouse fibroblasts NIH3T3 cells.; format: functional; how it was run: as §1
NIH3T3 [3] = assay: Compound was tested for the impact of introduction of molecular probe as side chain entity in the linker position on expression of luciferase in transfected NIH3T3 cells (RLU = luciferase activity in relative light units (RLU)/10 s for 10E3 plated cells); format: functional, Mus musculus; how it was run: as §1
[4] = tested on: CV1 cells (Cercopithecus aethiops); assay: Compound was tested for the impact of introduction of molecular probe as side chain entity in the linker position on expression of luciferase in transfected CV1 cells (RLU = luciferase activity in relative light units (RLU)/10 s for 10E3 plated c ells)
HeLa [5] = assay: Compound was tested for the impact of introduction of a side chain entity in the linker position on expression of luciferase in transfected HeLa cells (RLU = luciferase activity in relative light units (RLU)/10 s for 10E3 plated cells); format: functional, Homo sapiens; how it was run: as §1
NIH3T3 [6] = assay: Compound was tested for the impact of introduction of a side chain entity in the linker position on expression of luciferase in transfected NIH3T3 cells (RLU = luciferase activity in relative light units (RLU)/10 s for 10E3 plated cells); format: functional, Mus musculus; how it was run: as §1
HeLa [7] = assay: Compound was tested for the impact of linker length on expression of luciferase in transfected HeLa cells (RLU = luciferase activity in relative light units (RLU)/10 s for 10E3 plated cells); format: functional, Homo sapiens; how it was run: as §1
CV-1 = assay: Compound was tested for luciferase activity in Monkey CV1 Cell Lines; format: functional, Cercopithecidae
How it was run: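 CV1 cells (5×10^4) plated in MEM at 37 °C, 5% CO2, and transfected after 24 h at 50/70% confluency in serum-free medium. CMV-luciferase plasmid mixed with lipid in 75 mM NaCl final, four lipid:DNA ratios, triplicates. 10% serum added at 2 h, then 44 h more. Lysates counted 10 s. Value reported at optimal ratio.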

HeLa [8] = assay: Compound was tested for the impact of polyamine geometry on expression of luciferase in transfected HeLa cells (RLU = luciferase activity in relative light units (RLU)/10 s for 10E3 plated cells); format: functional, Homo sapiens; how it was run: as §1
NIH3T3 [9] = assay: Compound tested for the impact on expression of luciferase in transfected NIH3T3 cells (RLU = luciferase activity in relative light units (RLU)/10 s for 10E3 plated cells); format: functional, Mus musculus; how it was run: as §1
HeLa [10] = assay: Compound was tested for the impact of the length of the lipid on expression of luciferase in transfected HeLa cells (RLU = luciferase activity in relative light units (RLU)/10 s for 10E3 plated cells); format: functional, Homo sapiens; how it was run: as §1
NIH3T3 [11] = assay: Compound was tested for the impact of the length of the lipid on expression of luciferase in transfected NIH3T3 cells (RLU = luciferase activity in relative light units (RLU)/10 s for 10E3 plated cells); format: functional, Mus musculus; how it was run: as §1

| SMILES | Luciferase activity (HeLa [1]) | Luciferase activity (NIH3T3 [2]) | RLU (NIH3T3 [9]) | other results |
| --- | --- | --- | --- | --- |
| CCCCCCCCCCCCCCCCCCN(CCCCCCCCCCCCCCCCCC)C(=O)[C@H](CCCCN)NC(=O)CNCCCNCCCCNCCCN | 700000 RLU 10s-1 | 10000000 RLU 10s-1 | – | – |
| CCCCCCCCCCCCCCCCCCN(CCCCCCCCCCCCCCCCCC)C(=O)C(CCCCNC(=O)CCCCC1SC[C@@H]2NC(=O)N[C@H]12)NC(=O)CNCCCNCCCCNCCCN (stereo partly drawn) | – | – | – | RLU (NIH3T3 [3]): 5400000; RLU [4]: 160000 |
| CCCCCCCCCCCCCCCCCCN(CCCCCCCCCCCCCCCCCC)C(=O)C(CCCCNC(=O)OCc1ccccc1Cl)NC(=O)CNCCCNCCCCNCCCN (stereo not drawn) | 1400000 RLU 10s-1 | 30000000 RLU 10s-1 | – | RLU (HeLa [5]): 1400000; RLU (NIH3T3 [6]): 30000000 |
| CCCCCCCCCCCCCCCCCCN(CCCCCCCCCCCCCCCCCC)C(=O)CCCCCNC(=O)CNCCCNCCCCNCCCN | 3500000 RLU 10s-1 | – | – | RLU (HeLa [7]): 3500000 |
| CCCCCCCCCCCCCCCCCCN(CCCCCCCCCCCCCCCCCC)C(=O)C(CCCCNC(=O)CCCC[C@H]1SC[C@@H]2NC(=O)N[C@@H]21)NC(=O)CNCCCNCCCCNCCCN (stereo partly drawn) | – | 5400000 RLU 10s-1 | – | Luciferase activity (CV-1): 160000 RLU 10s-1 |
| CCCCCCCCCCCCCCCCCCN(CCCCCCCCCCCCCCCCCC)C(=O)CNC(=O)CNCCN(CCN)CCN | 130000 RLU 10s-1 | 20000000 RLU 10s-1 | 20000000 | RLU (HeLa [8]): 130000 |
| CCCCCCCCCCCCCCCCCCN(CCCCCCCCCCCCCCCCCC)C(=O)CNCCCN(CCCN)CCCCN(CCCN)CCCN | – | – | 59000000 | – |
| CCCCCCCCCCCCCCCCCCN(CCCCCCCCCCCCCCCCCC)C(=O)CNCCCNCCCCNCCCN | 2600000 RLU 10s-1 | 2000000 RLU 10s-1 | 2000000 | RLU (HeLa [7]): 2600000 |
| CCCCCCCCCCCCCCCCCCN(CCCCCCCCCCCCCCCCCC)C(=O)C(CCC(=O)O)NC(=O)CNCCCNCCCCNCCCN (stereo not drawn) | – | – | – | RLU (HeLa [5]): 15000000; RLU (NIH3T3 [6]): 63000000 |
| CCCCCCCCCCCCCCCCCCN(CCCCCCCCCCCCCCCCCC)C(=O)[C@H](CCC(=O)O)NC(=O)CNCCCNCCCCNCCCN | 15000000 RLU 10s-1 | 63000000 RLU 10s-1 | – | – |
| CCCCCCCCCCCCCCCCCCN(CCCCCCCCCCCCCCCCCC)C(=O)CNC(=O)CNCCN(CCCN)CCCCN(CCCN)CCCN | 580000 RLU 10s-1 | 68000000 RLU 10s-1 | – | – |
| CCCCCCCCCCCCCCCCCCN(CCCCCCCCCCCCCCCCCC)C(=O)CNC(=O)CNCCCNCCCCNCCCN | – | – | 54000000 | RLU (HeLa [5]): 10000000; RLU (HeLa [7]): 2400000; RLU (HeLa [8]): 2400000; RLU (HeLa [10]): 890000; RLU (NIH3T3 [6]): 200000000; RLU (NIH3T3 [3]): 26000000; RLU (NIH3T3 [11]): 44000000; RLU [4]: 7000 |
| CCCCCCCCCCCCCCCCCCN(CCCCCCCCCCCCCCCCCC)C(=O)CNCCN(CCN)CCN | – | 1500000 RLU 10s-1 | 1500000 | – |
| CCCCCCCCCCCCCCCCCCN(CCCCCCCCCCCCCCCCCC)C(=O)C(N)CCCN=C(N)N (stereo not drawn) | 4700 RLU 10s-1 | 8700 RLU 10s-1 | – | RLU (HeLa [5]): 4700; RLU (NIH3T3 [6]): 8700 |
| CCCCCCCCCCCCCCCCCCN(CCCCCCCCCCCCCCCCCC)C(=O)C(CCCN=C(N)N)NC(=O)CNCCCNCCCCNCCCN (stereo in doubt; form 2) | 8200000 RLU 10s-1 | 11000000 RLU 10s-1 | – | – |
| CCCCCCCCCCCCCCCCCCN(CCCCCCCCCCCCCCCCCC)C(=O)C(CCCC/N=C(\S)Nc1ccc(-c2c3ccc(=[N+](C)C)cc-3oc3cc(N(C)C)ccc23)c(C(=O)[O-])c1)NC(=O)CNCCCNCCCCNCCCN (stereo not drawn) [CATIONIC LIPID] | – | 1200000 RLU 10s-1 | – | Luciferase activity (CV-1): 130000 RLU 10s-1; RLU (NIH3T3 [3]): 1200000; RLU [4]: 130000 |
